In ChEMBL document CHEMBL3430321, “Simulation of multiple ion channel block provides improved early prediction of compounds' clinical torsadogenic risk” (Cardiovasc Res, 2011) one finds IC50 and EFTPC data, which are given here for 25 compounds.

In data set [1] the target is Sodium channel alpha subunit. Description: Inhibition of Na channel (species unknown). The data set is classed as functional.
Data set [2] can be described thus: (§1) Effective free therapeutic plasma concentration (EFTPC): the concentration of unbound compund in the blood plasma at therapeutic dose (mean of range). The data set is classed as ADME, organism-based. Particulars: human, in vivo.
For data set [3], the target named is Voltage-gated L-type calcium channel (Homo sapiens, UniProt Q13936+Q13698+Q01668+O60840). Description: Inhibition of voltage-gated L-type Ca channel (species unknown). The data set is classed as functional.
In data set [4] the target is T1, Voltage-gated inwardly rectifying potassium channel KCNH2 (Homo sapiens, UniProt Q12809). Description: Inhibition of potassium current (Ikr) measured using whole-cell patch clamp experiments in HEK-293 cells stable transfected with hERG cDNA. The data set is classed as functional, cell-based, HEK293. The method, boiled down: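 IKr concentration–response curves were recorded in HEK-293 cells stably expressing hERG cDNA.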

Data set [5] deals with Sodium channel protein type 5 subunit alpha (Homo sapiens, UniProt Q14524). Description: Inhibition of sodium current measured using whole-cell patch clamp experiments in HEK-293 cells stably transfected with hNaV1.5 cDNA. It is filed as functional, cell-based, HEK293.
The target in data set [6] is Voltage-dependent L-type calcium channel subunit alpha-1C (Cavia porcellus, UniProt O35505). Description: Inhibition of calcium current (ICaL) measured using whole-cell patch clamp experiments in isolated guinea pig ventricular myocytes. The data set is classed as functional, tissue-based, Heart, Ventricular myocyte.
In data set [7] the target is T1, Voltage-gated inwardly rectifying potassium channel KCNH2. Description: (§2) Inhibition of hERG K channel.
For data set [8] the target is unchanged. The data set is described as §2. It is filed as functional. The method, boiled down: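 IKr block assessed from concentration–response curves in HEK-293 cells stably transfected with hERG cDNA, giving IC50 values.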
Data set [9] is described as follows: as §1. Particulars: human, in vivo.

Sequence of Voltage-dependent L-type calcium channel subunit alpha-1C (O35505 whole entry): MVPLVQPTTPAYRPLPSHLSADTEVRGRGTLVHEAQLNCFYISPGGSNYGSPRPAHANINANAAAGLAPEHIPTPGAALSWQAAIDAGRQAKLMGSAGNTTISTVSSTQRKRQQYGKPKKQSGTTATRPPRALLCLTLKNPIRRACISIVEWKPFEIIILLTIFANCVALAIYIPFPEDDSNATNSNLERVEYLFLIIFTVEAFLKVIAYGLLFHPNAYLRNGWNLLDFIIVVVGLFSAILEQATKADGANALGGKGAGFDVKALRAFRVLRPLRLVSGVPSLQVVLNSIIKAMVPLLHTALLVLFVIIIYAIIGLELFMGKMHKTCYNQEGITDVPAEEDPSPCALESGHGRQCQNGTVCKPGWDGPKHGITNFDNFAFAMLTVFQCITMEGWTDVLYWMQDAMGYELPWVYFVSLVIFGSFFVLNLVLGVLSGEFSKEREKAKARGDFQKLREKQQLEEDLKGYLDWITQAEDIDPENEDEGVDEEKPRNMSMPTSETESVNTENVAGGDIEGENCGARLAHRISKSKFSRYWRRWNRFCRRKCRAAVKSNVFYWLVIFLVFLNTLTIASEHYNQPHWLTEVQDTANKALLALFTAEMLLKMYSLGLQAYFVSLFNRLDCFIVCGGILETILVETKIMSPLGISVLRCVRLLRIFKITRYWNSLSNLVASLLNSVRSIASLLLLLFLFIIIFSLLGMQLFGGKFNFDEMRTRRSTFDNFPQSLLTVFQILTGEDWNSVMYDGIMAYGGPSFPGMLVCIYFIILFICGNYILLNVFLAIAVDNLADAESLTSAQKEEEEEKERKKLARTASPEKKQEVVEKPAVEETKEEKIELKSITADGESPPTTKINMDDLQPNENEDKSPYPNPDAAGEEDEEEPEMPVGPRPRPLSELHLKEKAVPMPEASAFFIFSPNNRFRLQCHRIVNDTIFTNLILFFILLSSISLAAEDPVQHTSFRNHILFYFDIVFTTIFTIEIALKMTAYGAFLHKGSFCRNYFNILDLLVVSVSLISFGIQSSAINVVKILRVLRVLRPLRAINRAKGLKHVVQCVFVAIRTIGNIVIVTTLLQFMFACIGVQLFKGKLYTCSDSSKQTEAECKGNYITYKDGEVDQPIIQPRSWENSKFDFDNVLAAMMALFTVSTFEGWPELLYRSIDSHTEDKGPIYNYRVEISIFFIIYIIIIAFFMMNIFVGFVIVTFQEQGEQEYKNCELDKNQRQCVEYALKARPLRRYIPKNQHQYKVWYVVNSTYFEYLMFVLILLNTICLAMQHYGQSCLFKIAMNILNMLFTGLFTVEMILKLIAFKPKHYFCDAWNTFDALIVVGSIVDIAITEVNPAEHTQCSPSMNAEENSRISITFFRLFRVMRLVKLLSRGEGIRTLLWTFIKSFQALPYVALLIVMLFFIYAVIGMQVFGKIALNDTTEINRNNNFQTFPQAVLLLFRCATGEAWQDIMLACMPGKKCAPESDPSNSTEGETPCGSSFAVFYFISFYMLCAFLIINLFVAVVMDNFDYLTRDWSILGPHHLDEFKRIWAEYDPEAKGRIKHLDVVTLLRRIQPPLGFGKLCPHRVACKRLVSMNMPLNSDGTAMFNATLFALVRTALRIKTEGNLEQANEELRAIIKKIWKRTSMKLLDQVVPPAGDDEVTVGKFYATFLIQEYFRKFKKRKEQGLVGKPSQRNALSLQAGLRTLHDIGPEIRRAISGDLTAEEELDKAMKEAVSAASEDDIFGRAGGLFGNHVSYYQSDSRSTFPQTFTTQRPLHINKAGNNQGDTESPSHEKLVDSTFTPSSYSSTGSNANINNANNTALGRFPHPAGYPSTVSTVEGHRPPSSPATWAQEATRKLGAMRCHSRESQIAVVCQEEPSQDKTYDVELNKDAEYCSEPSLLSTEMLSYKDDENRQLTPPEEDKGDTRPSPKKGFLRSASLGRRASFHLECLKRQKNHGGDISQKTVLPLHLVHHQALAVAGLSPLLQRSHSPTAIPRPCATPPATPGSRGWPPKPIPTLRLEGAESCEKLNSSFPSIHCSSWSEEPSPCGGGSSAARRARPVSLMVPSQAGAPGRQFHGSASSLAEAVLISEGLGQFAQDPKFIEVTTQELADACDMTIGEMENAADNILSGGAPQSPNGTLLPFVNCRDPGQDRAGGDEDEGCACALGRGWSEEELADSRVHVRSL
Sequence of Sodium channel protein type 5 subunit alpha (Q14524 whole entry): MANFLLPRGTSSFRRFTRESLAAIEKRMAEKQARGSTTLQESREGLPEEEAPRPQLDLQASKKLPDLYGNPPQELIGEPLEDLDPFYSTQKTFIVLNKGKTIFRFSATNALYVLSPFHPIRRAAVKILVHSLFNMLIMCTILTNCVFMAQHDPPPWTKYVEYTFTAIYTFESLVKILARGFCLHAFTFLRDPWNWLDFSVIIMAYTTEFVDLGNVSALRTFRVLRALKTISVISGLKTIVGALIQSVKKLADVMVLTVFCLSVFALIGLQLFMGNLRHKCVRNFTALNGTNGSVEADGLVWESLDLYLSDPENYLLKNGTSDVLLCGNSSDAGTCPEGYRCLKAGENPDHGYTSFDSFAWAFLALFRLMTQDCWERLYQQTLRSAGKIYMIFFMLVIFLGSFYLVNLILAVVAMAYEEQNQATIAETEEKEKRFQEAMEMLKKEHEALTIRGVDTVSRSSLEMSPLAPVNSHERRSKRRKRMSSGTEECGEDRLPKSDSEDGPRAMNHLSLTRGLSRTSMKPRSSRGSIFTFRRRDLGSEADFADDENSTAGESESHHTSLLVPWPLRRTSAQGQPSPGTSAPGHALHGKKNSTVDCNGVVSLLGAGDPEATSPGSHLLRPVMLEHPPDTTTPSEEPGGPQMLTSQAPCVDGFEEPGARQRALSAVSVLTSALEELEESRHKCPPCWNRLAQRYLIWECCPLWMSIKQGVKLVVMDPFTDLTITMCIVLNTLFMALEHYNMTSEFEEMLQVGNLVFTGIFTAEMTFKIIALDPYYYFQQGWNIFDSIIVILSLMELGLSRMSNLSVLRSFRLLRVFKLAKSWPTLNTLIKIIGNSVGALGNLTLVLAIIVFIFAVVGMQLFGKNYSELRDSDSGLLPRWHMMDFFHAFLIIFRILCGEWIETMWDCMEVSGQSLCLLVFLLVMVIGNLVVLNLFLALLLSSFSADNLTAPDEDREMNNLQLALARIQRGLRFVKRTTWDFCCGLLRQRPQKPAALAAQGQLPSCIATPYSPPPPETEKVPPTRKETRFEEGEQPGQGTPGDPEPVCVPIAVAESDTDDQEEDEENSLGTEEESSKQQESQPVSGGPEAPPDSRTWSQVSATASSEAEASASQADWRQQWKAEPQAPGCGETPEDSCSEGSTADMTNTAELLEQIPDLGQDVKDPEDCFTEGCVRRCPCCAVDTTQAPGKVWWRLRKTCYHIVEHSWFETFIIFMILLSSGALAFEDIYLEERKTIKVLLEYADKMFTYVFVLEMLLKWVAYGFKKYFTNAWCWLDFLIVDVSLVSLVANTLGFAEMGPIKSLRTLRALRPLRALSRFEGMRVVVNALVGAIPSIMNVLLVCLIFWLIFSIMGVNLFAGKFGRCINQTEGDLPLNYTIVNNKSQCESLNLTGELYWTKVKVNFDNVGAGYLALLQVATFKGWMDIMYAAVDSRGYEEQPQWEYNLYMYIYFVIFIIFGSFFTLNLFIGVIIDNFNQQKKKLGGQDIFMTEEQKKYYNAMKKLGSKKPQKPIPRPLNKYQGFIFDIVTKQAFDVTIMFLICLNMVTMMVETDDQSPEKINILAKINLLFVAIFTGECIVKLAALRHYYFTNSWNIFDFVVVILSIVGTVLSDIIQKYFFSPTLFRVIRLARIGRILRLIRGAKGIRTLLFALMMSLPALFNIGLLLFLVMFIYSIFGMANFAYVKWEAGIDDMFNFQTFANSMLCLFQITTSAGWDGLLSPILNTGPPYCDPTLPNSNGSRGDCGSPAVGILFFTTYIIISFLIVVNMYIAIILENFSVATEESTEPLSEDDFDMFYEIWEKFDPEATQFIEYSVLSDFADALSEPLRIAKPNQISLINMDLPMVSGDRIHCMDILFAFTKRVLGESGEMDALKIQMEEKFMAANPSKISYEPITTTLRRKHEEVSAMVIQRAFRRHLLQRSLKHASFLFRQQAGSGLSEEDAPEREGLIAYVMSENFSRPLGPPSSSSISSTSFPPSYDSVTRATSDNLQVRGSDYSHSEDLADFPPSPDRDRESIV

As for `O=C1NCCN1CCN1CCC(c2cn(-c3ccc(F)cc3)c3ccc(Cl)cc23)CC1` [SERTINDOLE], the IC50 in data set [1] is 2.3 µM; in [3] it was 8.9 µM. Further, the EFTPC in [2] turned out to be 0.8 nM.

`CNCCCN1c2ccccc2CCc2ccccc21` [DESIPRAMINE]: the EFTPC in data set [2] is on record as 67.5 nM.

`CC(C)NCC(O)COc1cccc2ccccc12` (centres undefined) [PROPRANOLOL] returned an EFTPC in data set [2] of 19 nM.

Regarding `CN(C)CCC=C1c2ccccc2CCc2ccccc21` [AMITRIPTYLINE], the IC50 in [1] came to 20 µM; in data set [3], 11.6 µM.

Regarding `CC(Cc1ccccc1)NCCC(c1ccccc1)c1ccccc1` (centres undefined) [PRENYLAMINE], the IC50 was found to be 0.065 µM in data set [4], 2.52 µM in [5] and 1.24 µM in [6]. For the same compound, the EFTPC in data set [2] was determined as 13 nM.

`CC(C)(C)c1ccc(C(O)CCCN2CCC(C(O)(c3ccccc3)c3ccccc3)CC2)cc1` (centres undefined) [TERFENADINE]: the EFTPC in data set [2] is reported as 4.55 nM.

In data set [1], `CN(C)CCCN1c2ccccc2Sc2ccc(Cl)cc21` [CHLORPROMAZINE] returned a half-maximal inhibitory concentration (IC50) of 4.3 µM. The compound further registered an EFTPC in data set [2] of 20.5 nM.

`COCCCC/C(=N\OCCN)c1ccc(C(F)(F)F)cc1` [FLUVOXAMINE] yielded an EFTPC in [2] of 196 nM. The IC50 in data set [6] was 4.9 µM.

Turning to `O=c1[nH]c2ccccc2n1C1CCN(CCCC(c2ccc(F)cc2)c2ccc(F)cc2)CC1` [PIMOZIDE], in data set [1], the concentration for half-maximal inhibition (IC50) turned out to be 0.054 µM. Besides, the EFTPC in data set [2] came out at 0.55 nM.

For the compound `O=C1NC(=O)C(c2ccccc2)(c2ccccc2)N1` [PHENYTOIN], in data set [5], the concentration for half-maximal inhibition (IC50) came to 49 µM. The compound also displayed an EFTPC in data set [2] of 4250 nM.

As to `CC(C)COCC(CN(Cc1ccccc1)c1ccccc1)N1CCCC1` (centres undefined) [BEPRIDIL], the results for the 50% inhibitory concentration (IC50) in [5] and in data set [6] were 3.7 µM and 0.211 µM, respectively. Moreover, in data set [2], the EFTPC is 21.5 nM.

With `Cc1nc2n(c(=O)c1CCN1CCC(c3noc4cc(F)ccc34)CC1)CCCC2` [RISPERIDONE], the EFTPC in data set [2] is 1.21 nM.

`COc1cc(N)c(Cl)cc1C(=O)NC1CCN(CCCOc2ccc(F)cc2)CC1OC` (centres undefined) [CISAPRIDE] showed a half-maximal inhibitory concentration (IC50) in data set [5] of 14.7 µM. In data set [2], the EFTPC came out at 3.75 nM.

As to `COc1ccc([C@@H]2Sc3ccccc3N(CCN(C)C)C(=O)[C@@H]2OC(C)=O)cc1` [DILTIAZEM], the IC50 in data set [1] stood at 9 µM. Also, the EFTPC in [2] was 87.5 nM.

`Cc1cccc(C)c1OCC(C)N` (centres undefined) [MEXILETINE] showed a concentration for half-maximal inhibition (IC50) in [7] greater than 10 µM.

In data set [2], `CSc1ccc2c(c1)N(CCC1CCCCN1C)c1ccccc1S2` (centres undefined) [THIORIDAZINE] yielded an EFTPC of 593.5 nM.

Turning to `C1CCC2(C1)C1CN(CC3CC3)CC2CN(CC2CC2)C1`, the IC50 was found to be 20 µM in data set [1] and 2.5 µM in data set [8]. In data set [2], this compound returned an EFTPC of 80 nM.

In turn, `COCC(=O)O[C@]1(CCN(C)CCCc2nc3ccccc3[nH]2)CCc2cc(F)ccc2[C@@H]1C(C)C` [MIBEFRADIL] displayed an EFTPC in [2] of 9 nM.

Regarding `CC[C@H]1[C@@H]2C[C@H]3[C@@H]4N(C)c5ccccc5[C@]45C[C@@H]([C@@H]2[C@H]5O)N3[C@@H]1O` [AJMALINE], the half-inhibitory concentration (IC50) in [1] is […]; in [8] it was 1.04 µM. The compound further displayed an EFTPC in data set [2] of 900 nM.

`c1ccc(C2(c3ccccc3)CC2C2=NCCN2)cc1` (centres undefined) [CIFENLINE]: the figures for the IC50 in [1] and in data set [3] were 7.8 µM and 30 µM, respectively. The compound further showed an EFTPC in data set [2] of 739 nM.

In data set [1], `CN(CCOc1ccc(NS(C)(=O)=O)cc1)CCc1ccc(NS(C)(=O)=O)cc1` [DOFETILIDE] showed a half-maximal inhibitory concentration (IC50) of 300 µM. In data set [2], this compound gave an EFTPC of 1.2 nM.

As to `CN(C)CCCN1c2ccccc2CCc2ccccc21` [IMIPRAMINE], the concentration for half-maximal inhibition (IC50) in data set [1] came out at 3.6 µM; in [3] it was 8.3 µM. The EFTPC in [2] was found to be 70.5 nM.

Consider `CCOC(=O)C1=C(C)NC(C)=C(C(=O)OC)C1c1cccc([N+](=O)[O-])c1` (centres undefined) [NITRENDIPINE], for which the concentration for half-maximal inhibition (IC50) in data set [1] was 36 µM. In data set [2], this compound yielded an EFTPC of 1.56 nM.

In the case of `O=C(CCCN1CCC(O)(c2ccc(Cl)cc2)CC1)c1ccc(F)cc1` [HALOPERIDOL], the EFTPC in data set [2] amounted to 2.4 nM.

Compound `COC(=O)C1=C(C)NC(C)=C(C(=O)OC)C1c1ccccc1[N+](=O)[O-]` [NIFEDIPINE] had an EFTPC in [9] of 5.4 nM.
